# Fh CTSL1 inh: Fasciola hepatica cathepsin L1 inhibitors, primary screen, counter-screen for PFM18AAP inhibitor project, biochemical, QFRET, fluorogenic peptide substrate | recombinant F. hepatica cathepsin L1, Z-Leu-Arg-MCA fluorescence | inhibition, % at 5.96 µM | 0.49% of 300,000 active | AID 1906, 2009;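 active means inhibition above the mean of all tested compounds plus 3 SD, set per screening campaign, cut at about 17% in these data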
# CHOP inhibitor: inhibitors of CHOP promoter induction, primary screen, cell-based, unfolded protein response, luciferase reporter. CHO-K1 CHOP-promoter luciferase, tunicamycin-induced, 15-18 h. inhibition, % at 10 µM. 3.8% of 220,000 active. AID 2732, 2010;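 active means compounds that reduced the stress-induced luciferase reporter signal by more than about 70% of percent inhibition, limit read from the data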
# UPR XBP1 act: activators of adaptive XBP1 UPR arm, primary screen, cell-based, CHO-XBP1 luciferase reporter, luminescence, uHTS | IRE1-XBP1 UPR activation; percent of tunicamycin response, DMSO as zero | activation, % at 20 µM | 0.33% of 330,000 active | AID 463104, 2010;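 active means versus positive control, 20 µM dose yields 30% or more activation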
#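 Material: CHO-XBP1 cells stably carrying IRE1-XBP1-driven luciferase reporter / Amount: 1000 cells per well / Compound: 20 µM, 1% DMSO / Times: 6 h treatment, 37 °C / Detection: luciferase luminescence / Measure: % activation of reporter signal versus tunicamycin and DMSO controls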
# UCH37 inh: inhibitors of human UCH37 deubiquitinase, primary screen, biochemical, Ub-AMC cleavage, fluorescence; 0.33% of 330,000 active; AID 588478, 2011; purified proteasome/UCH37; inhibition, % (concentration not given with the values);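 active means mean inhibition over replicate wells above about 20%, limit read from the data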
# Target sequence (Q9Y5K5 whole entry, looked up): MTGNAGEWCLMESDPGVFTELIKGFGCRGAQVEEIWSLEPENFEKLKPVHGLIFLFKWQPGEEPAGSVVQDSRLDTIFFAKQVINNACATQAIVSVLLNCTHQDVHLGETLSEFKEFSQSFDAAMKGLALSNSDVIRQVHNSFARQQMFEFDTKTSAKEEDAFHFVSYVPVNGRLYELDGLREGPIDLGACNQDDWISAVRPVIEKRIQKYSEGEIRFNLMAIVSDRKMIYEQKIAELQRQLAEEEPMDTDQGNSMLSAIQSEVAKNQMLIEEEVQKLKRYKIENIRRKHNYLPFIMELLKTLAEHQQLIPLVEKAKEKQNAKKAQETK
#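 assay system = human UCH37 enzyme supplied as purified proteasome complex | amount = proteasome at 0.15 nM in the dispensed enzyme solution | schedule = 30 min compound-proteasome preincubation then 25 min substrate reaction, room temperature | measured by = fluorescence, ex 355 nm, em 460 nm | benchmarks = no-proteasome wells (full inhibition) and compound-free wells (no inhibition)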
# CHOP UPR activ: activators of apoptotic CHOP UPR arm, primary screen, cell-based, CHO-CHOP luciferase reporter, luminescence, uHTS | UPR activation; percent of tunicamycin response over DMSO baseline | activation, % at 10 µM | 0.34% of 330,000 active | AID 449763, 2010;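 active means at 10 µM dose, activation of 40% or more, normalized to positive control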
#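 Dosing – one dose, 10 µM in 0.5% DMSO · System – CHO-CHOP cells, stable luciferase reporter of PERK-eIF2a-CHOP signalling · Input – 500 cells/well · Control set – tunicamycin 10 µg/mL final as positive, DMSO-only wells as negative · Timing – 6 h compound treatment, 37 °C · Measure – % activation vs tunicamycin · Technique – luminescence read with Steady-Glo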
# Hits are given with their value; 0 = inactive; - = no result given. The full list was thinned out, with hits kept by preference.
SMILES,Fh CTSL1 inh,CHOP inhibitor,UPR XBP1 act,UCH37 inh,CHOP UPR activ
CCOc1ccc(OCc2cccc(C(=O)O)c2)cc1,0,109,0,0,0
Cc1ccc(C=Nn2c(C)cc(C)c(C#N)c2=O)cc1,-,-,-,0,-
CC(=NNC(=O)c1ccc(C)cc1C)c1ccc2c(c1)OCO2,-,-,-,0,-
COc1ccc(C=NNC(=O)c2cccc(Br)c2)c(OC)c1,-,-,-,0,-
CN(C(=O)c1cccc(C(F)(F)F)c1)C1CCCc2ccccc21 (stereo not drawn),0,-,0,0,0
COc1ccc(C=NNC(=O)c2ccoc2C)cc1OC,-,-,-,0,-
COc1cccc(NC(=O)Nc2ccc(Cc3ccncc3)cc2)c1,0,70.2,0,0,0
O=C(CC(=O)NN=Cc1c(F)cccc1Cl)NCCc1ccccc1,-,-,-,0,-
CCc1ccc(S(=O)(=O)ON2C(=O)c3ccccc3C2=O)cc1,-,95,0,0,0
CCOC(=O)c1csc(NC(=O)COc2ccc(Cl)cc2Cl)n1,0,71,0,0,0
O=C(Cc1cccs1)Nc1nnc(SCc2ccc(C(F)(F)F)cc2)s1,0,0,0,0,0
Cc1cc(/C=N/Nc2nc(N)ncc2[N+](=O)[O-])c(C)n1-c1ccccc1F,0,80,0,-,0
CCOc1ccc(NC(=O)CCCOc2cc(=O)n(C)c3ccccc23)cc1,0,74,0,0,0
O=S(=O)(c1ccc(S(=O)(=O)N(Cc2ccco2)Cc2ccccc2Cl)cc1)N1CCCC1,0,0,0,0,0
CCOc1ccc2[nH]c(=O)c(C(c3nnnn3C3CCCCC3)N3CCN(C)CC3)cc2c1 (stereo not drawn),0,0,0,0,0
COc1ccc(COC(=O)NN=Cc2cccs2)cc1,-,-,-,0,-
C(=NN(c1ccccc1)c1ccccc1)c1ccccn1,-,-,-,0,-
Cc1ccc(S(=O)(=O)N(C)Cc2nc(-c3ccc(Br)cc3)no2)cc1,0,83,0,0,0
COc1ccc(C(C)=NNc2nc(-c3ccccc3)cc(=O)[nH]2)cc1,-,-,-,0,-
CCCCc1c(C)c2cc(C)ccc2[nH]c1=O,0,79,0,0,0
COc1cc(C=NNc2cccc(C)c2)ccc1OC(=O)c1ccco1,-,-,-,0,-
CC(=NN1CCN(Cc2ccccc2Cl)CC1)c1ccc(F)cc1,-,-,-,0,-
Cc1sc2nc(CSc3cccc(C(F)(F)F)c3)[nH]c(=O)c2c1C,0,73,0,-,0
CCOc1ccc2nc(SCC(=O)Nc3ccc4c(c3)OCCO4)[nH]c2c1,0,0,0,0,0
COc1ccc(-n2cc(-c3ccc(C)cc3)[n+]3c2SCC3)cc1,0,0,0,34.6,0
SMILES,Fh CTSL1 inh,CHOP inhibitor,UPR XBP1 act,UCH37 inh,CHOP UPR activ
COc1ccccc1N(CC(=O)NN=Cc1ccc(C(=O)O)cc1)S(=O)(=O)c1ccc(C)cc1,-,-,-,0,-
CC(=O)OCCNc1cc(Sc2nc3ccccc3[nH]2)c2nonc2c1[N+](=O)[O-],0,107,-,0,-
Cc1cc(C(=O)NN=C2CCCC(=O)C2)c(C)n1-c1ccccc1,-,-,-,0,-
O=c1oc2ccccc2n1CCn1c2ccccc2c2nc3ccccc3nc21,0,0,0,0,0
O=C1c2ccccc2NC(c2ccc(Cl)cc2Cl)N1Cc1ccccc1 (stereo not drawn),0,87.4,0,0,0
COc1cc(/C=C(\C#N)c2nc3ccc(C)cc3[nH]2)cc([N+](=O)[O-])c1O,-,0,-,24,-
CCn1nccc1C(=O)Nc1cc(Cl)ccc1Cl,0,0,0,0,0
C/C(C=NNC(=O)c1cc(-c2ccc(C)s2)[nH]n1)=C\c1ccccc1,-,-,-,0,-
O=C1C(Cl)=C(NS(=O)(=O)c2ccc([N+](=O)[O-])cc2)C(=O)c2ccccc21,0,0,0,24.5,0
Cc1cc(C)cc(-c2nc(-c3ccncc3)no2)c1,0,84,0,0,0
CCCCn1c(=N)n(CC(O)COc2ccc(C)cc2)c2ccccc21 (stereo not drawn),0,72.0,0,0,0
Cc1cc(Br)c(OCc2ccc(C(=O)NN=C3CC(=O)CC(C)(C)C3)cc2)c(Br)c1,-,-,-,0,-
CC(C)NC(=O)NC(=O)COC(=O)c1ccc(OC(F)(F)F)cc1,0,84.3,0,0,0
CCCCc1nc2sc3c(SCC(=O)NCc4ccco4)ncnc3c2c2c1CCC2,0,86.1,0,0,0
CC(=NNC(=O)c1cc(-c2ccc(Cl)s2)[nH]n1)c1ccncc1,-,-,-,0,-
Cc1cccc(NC(=O)c2nc[nH]c2C(=O)N[C@@H](C)C(=O)OCc2ccccc2)c1,0,90,0,0,0
CCOC(=O)Cn1c2ccccc2c2nc3ccccc3nc21,0,93,0,0,0
COc1ccc(-c2ccc3c(c2)S(=O)(=O)c2cccc(C(=O)NC4CCCC4)c2C3=O)cc1OC,-,-,0,0,0
OC(COC(c1ccc(Cl)cc1)c1ccc(Cl)cc1)CN1CCN(c2ccccn2)CC1 (stereo not drawn),0,91,0,0,0
COc1ccccc1NC(=O)Cn1nnc(-c2ccccc2NC(=O)c2cnccn2)n1,0,90,0,0,0
Clc1ccccc1OCc1nnc(-c2ccccc2Br)o1,0,0,0,0,0
Cn1nnnc1-c1cc(Br)ccc1NC(=O)c1ccccc1,0,76.5,0,0,0
N#CC(c1cccc(Cl)c1)c1ccc2c(C(F)(F)F)cc(C(F)(F)F)nc2n1 (stereo not drawn),0,101.9,0,0,0
CCCC(=O)Nc1nnc(SCC(=O)Nc2nc(C)cs2)s1,0,-,0,0,0
Cc1cc(Br)c(OCc2ccc(C(=O)N/N=C/c3ccc[nH]3)cc2)c(Br)c1,-,-,98.8,-,41.4
SMILES,Fh CTSL1 inh,CHOP inhibitor,UPR XBP1 act,UCH37 inh,CHOP UPR activ
COc1ccc(Cc2noc(-c3ccc(C)cc3)n2)cc1,0,88,0,0,0
CCCCC(=O)NN=Cc1sccc1C,-,-,-,0,-
Cc1nc2ccccc2c(=O)n1N=Cc1ccc(O)cc1,-,-,-,0,-
Cc1ccc(NC(=O)Nc2nnc(Cc3ccc([N+](=O)[O-])cc3)s2)cc1,0,75.7,0,0,0
COc1ccc(-c2csc(C3=C(O)CN(Cc4ccc(S(N)(=O)=O)cc4)C3=N)n2)cc1OC,0,0,0,0,0
O=C(NN=Cc1ccc(Cl)cc1Cl)c1ccc2nc[nH]c2c1,-,-,-,0,-
CC(C)c1onc(C(=O)NCc2cccs2)c1[N+](=O)[O-],23,0,0,0,0
CC(C)(C)c1ccc(COC(=O)Nc2ccc(F)cc2)cc1,0,77,0,0,0
COc1ccc(C=NNC(=O)Cn2cnc3ccccc3c2=O)cc1OC,-,-,-,0,-
CCOc1ccccc1C=NNc1ccc(Cl)nn1,-,-,-,0,-
